# Tests used:
# [1] = Cytotoxicity against human MNK45 cells after 48 hrs by MTT assay; type: functional, cell-based; conditions: MNK45, 48 h
# In short: (§1)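 Cells kept in DMEM with 10% FBS, penicillin and streptomycin at 37 °C, 5% CO2. Seeded at 2 × 10^4 cells/well, allowed to adhere for 24 h, then exposed for 48 h to graded compound concentrations […], with 5-fluorouracil as positive control. MTT (5 mg/mL stock) added for 4 h at 37 °C, formazan dissolved in DMSO, read at 570 nm. IC50 is the mean of three independent experiments run in duplicate.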
# HeLa = assay: Cytotoxicity against human HeLa cells after 48 hrs by MTT assay; type: functional, cell-based; in short: as §1
Compound,IC50 [1] [µM],IC50 (HeLa) [µM]
C[C@H]1C(=O)OC[C@H]2[C@@H]1CC[C@@]2(C)O [SCABROL A],> 50,> 50
C[C@H]1[C@H]2OC[C@@H]3[C@@H]1C[C@H](O)[C@@]3(C)O2,> 50,> 50
C=C1COC(=O)[C@H]2[C@@H]1C[C@H](O)[C@@]2(C)O [JATAMANIN A],> 50,> 50
COC(=O)C1=CO[C@@H](O[C@@H]2O[C@H](CO)[C@@H](O)[C@H](O)[C@H]2O)[C@@H]2[C@H](C)O[C@H](OC)C[C@H]12,> 50,> 50
C=C1CO[C@]2(CO[C@@H]3O[C@H](CO)[C@@H](O)[C@H](O)[C@H]3O)C(C)=CC[C@H]12 [PATRIRIDOSIDE G],8.7,> 50
C[C@H]1C(=O)OC[C@H]2[C@@H]1C[C@H](O[C@@H]1O[C@H](CO)[C@@H](O)[C@H](O)[C@H]1O)[C@@]2(C)O [PATRISCABROSIDE I],> 50,> 50
O=c1[nH]cc(F)c(=O)[nH]1 [FLUOROURACIL],12,9.5
C[C@@H]1[C@H]2OC[C@@H]3[C@@H]1C[C@H](O)[C@@]3(C)O2,> 50,> 50
C=C[C@H]1[C@H](O[C@@H]2O[C@H](CO)[C@@H](O)[C@H](O)[C@H]2O)OC=C2C(=O)OCC[C@H]21 [SWEROSIDE],11.2,> 50
C[C@@H]1C(=O)OC[C@H]2[C@@H]1C[C@H](O)[C@@]2(C)O [ISOPATRISCABROL],> 50,24.5
CC1=CC[C@@H]2[C@H](C)CO[C@]12CO[C@@H]1O[C@H](CO[C@@H]2OC[C@](O)(CO)[C@H]2O)[C@@H](O)[C@H](O)[C@H]1O [PATRIRIDOSIDE I],30.9,> 50
C[C@@H]1C[C@@H]2OC=C(C=O)[C@@H]2[C@@H]1CO[C@@H]1O[C@H](CO)[C@@H](O)[C@H](O)[C@H]1O [PATRIRIDOSIDE D],15.6,> 50
C=C1CO[C@]2(CO[C@@H]3O[C@H](CO[C@@H]4OC[C@](O)(CO)[C@H]4O)[C@@H](O)[C@H](O)[C@H]3O)C(C)=CC[C@H]12 [PATRIRIDOSIDE H],9.4,> 50
COC(=O)C1=CO[C@@H](O[C@@H]2O[C@H](CO)[C@@H](O)[C@H](O)[C@H]2O)[C@@H]2[C@H](C)O[C@@H](O)C[C@H]12 [MORRONISIDE],> 50,> 50
C[C@H]1[C@H]2C[C@H](O)[C@@](C)(O[C@@H]3O[C@H](CO)[C@@H](O)[C@H](O)[C@H]3O)[C@H]2CO[C@@H]1O [PATRIRIDOSIDE F],> 50,> 50
C=C(CO)[C@H]1C[C@H](OC(=O)CC(C)C)[C@@](C)(O)[C@H]1CO[C@@H]1O[C@H](CO)[C@@H](O)[C@H](O)[C@H]1O [PATRINIOSIDE],23.8,> 50
COC(=O)C1=CO[C@@H](O[C@@H]2O[C@H](CO)[C@@H](O)[C@H](O)[C@H]2O)[C@@H]2[C@H](C)O[C@H](O)C[C@H]12,> 50,> 50
COC(=O)C1=CO[C@@H](O[C@@H]2O[C@H](CO)[C@@H](O)[C@H](O)[C@H]2O)[C@@H]2[C@H](C)O[C@@H](OC)C[C@H]12,> 50,> 50
C[C@H]1C(=O)OC[C@H]2[C@@H]1C[C@H](O)[C@@]2(C)O [PATRISCABROL],> 50,> 50
C[C@H]1C(=O)OC[C@H]2[C@@H]1CC[C@@]2(C)O[C@@H]1O[C@H](CO)[C@@H](O)[C@H](O)[C@H]1O [PATRIRIDOSIDE E],> 50,> 50
